Active and inactive are the calls of the source. No cut-off for these calls is given here.
Tests used:
[1] = Antiproliferative activity against human U87 cells assessed as reduction in cell viability after 48 hrs by MTT assay; assay type: functional, U-87MG ATCC; details: U-87 MG
Summary of the method: (§1)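 MTT assay. HeLa and U87 cells were grown in DMEM + 10% FBS, and MCF-7 cells in RPMI + 10% FBS. Cells were seeded at 4 × 10³/well, grown 24 h, then exposed to 0.001–100 μM for 48 h. 0.1% DMSO was the negative control and 1 μM PAO the positive control. Quadruplicate wells, ≥2 repeats.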

[2] = Antiproliferative activity against human GBM 031810 cells assessed as reduction in cell viability after 48 hrs by MTT assay; assay type: functional; details: GBM 031810, 48 h
Summary of the method: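 Patient-derived glioblastoma neurosphere culture GBM 031810, kept in Neurobasal medium with B27, Glutamax, FGF-2 (20 ng/ml), EGF (20 ng/ml) and heparin; growth factors renewed twice weekly. GI50 is the average ± SD of three determinations.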

MCF7 = experiment: Antiproliferative activity against human MCF7 cells assessed as reduction in cell viability after 48 hrs by MTT assay; assay type: functional, cell-based; details: MCF7, 48 h; summary of the method: as §1
HeLa = experiment: Antiproliferative activity against human HeLa cells assessed as reduction in cell viability after 48 hrs by MTT assay; assay type: functional, cell-based; summary of the method: as §1
A549 = experiment: Antiproliferative activity against human A549 cells assessed as reduction in cell viability up to 100 uM after 48 hrs by MTT assay; assay type: functional, cell-based
Summary of the method: (§2)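 Cells (U87 in DMEM, A549 in RPMI with 10% heat-inactivated FBS) were seeded at 4 × 10³/well, grown 24 h, then exposed to 0.001–100 μM compound (DMSO stocks) for 48 h at 37 °C, 5% CO₂. Quadruplicates, repeated at least twice; 0.1% DMSO negative control, 1 μM PAO positive control.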

U-87MG ATCC [3] = experiment: Antiproliferative activity against human U87 cells assessed as reduction in cell viability up to 100 uM after 48 hrs by MTT assay; assay type: functional, cell-based; summary of the method: as §2
NHDF = experiment: Cytotoxicity against human NHDF cells assessed as cell growth after 48 hrs by MTT assay; assay type: cell-based
Summary of the method: (§3)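 Normal fibroblasts (NHDF, NHLF) were grown in FGM-2 medium at 37 °C, 5% CO2, seeded at 4 × 10³/well and grown 24 h. Controls were 0.1% DMSO and 1 μM PAO. Quadruplicate wells, repeated at least twice.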

[4] = Cytotoxicity against human NHLF cells assessed as cell growth after 48 hrs by MTT assay; assay type: cell-based; summary of the method: as §3
U-87MG ATCC [5] = experiment: Redifferentiation of human U87 cells assessed as nonmalignant state resembling reactive astrocyte/phenotype at 7 uM after 3 days; assay type: functional, cell-based; details: in the assay text read “33 days” for “3 days”
Summary of the method: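 U87 cells were plated at 5 × 10⁴/well in DMEM/10% FBS. Next day they were re-fed and dosed at final concentrations between 15 and 5 μM, with medium not replaced afterwards. Morphology was followed for several weeks (33-day treatment shown at 7 μM) against untreated cells.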

[6] = Antiproliferative activity against human U373 cells assessed as global growth ratio measured as cell growth at 25 uM after 24 hrs by Quantitative videomicroscopy relative to untreated control; assay type: functional, U-373MG ATCC; details: in the assay text read “after 72 hrs” for “after 24 hrs”
Summary of the method: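 U373 cells were grown in RPMI + 10% heat-inactivated FBS and followed by computer-assisted phase-contrast videomicroscopy with 25 μM compound. The global growth ratio is the mean cell count per image at 24, 48 or 72 h divided by the count at 0 h, then normalised to the same ratio in the untreated control.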

SMILES | IC50 (MCF7) | IC50 (HeLa) | also measured
CC(C)c1ccc(C(C(=O)NO)c2c(-c3ccc4ccccc4c3)[nH]c3ccccc23)cc1 (centres undefined) | 1.4 µM | 0.68 µM | GI50 [1]: 5 µM; GI50 [2]: 3.4 µM
CCN(CC)c1ccc(C(C(=O)NO)c2c(-c3ccc4ccccc4c3)[nH]c3ccccc23)cc1 (centres undefined) | 7.9 µM | 4.1 µM | 
O=C(NO)C(c1ccccc1)c1c(-c2ccccc2)[nH]c2ccccc12 (centres undefined) | 31 µM | 23 µM | 
O=C(NO)C(c1ccc([N+](=O)[O-])cc1)c1c(-c2ccccc2)[nH]c2ccccc12 (centres undefined) | > 50 µM | > 50 µM | 
Cn1c(-c2ccc3ccccc3c2)c(C(C(=O)NO)c2cccc(F)c2)c2ccccc21 (centres undefined) | 25.7 µM | 36.8 µM | 
Cc1cccc(C(C(=O)NO)c2c(-c3ccc4ccccc4c3)[nH]c3ccccc23)c1 (centres undefined) | 7.4 µM | 6.9 µM | 
CCC(C)n1c(-c2ccc3ccccc3c2)c(C(C(=O)NO)c2ccccc2)c2ccccc21 (centres undefined) | 9.3 µM | 9.8 µM | 
Cn1nnc2c(C(N)=O)ncn2c1=O [TEMOZOLOMIDE] |  |  | GI50 [2]: > 1000 µM
O=C(NO)C(c1ccccc1)c1c(-c2ccccc2[N+](=O)[O-])[nH]c2ccccc12 (centres undefined) | > 50 µM | > 50 µM | 
CC(=O)O[C@H]1C(=O)[C@@]2(C)[C@H]([C@H](OC(=O)c3ccccc3)[C@]3(O)C[C@H](OC(=O)[C@H](O)[C@@H](NC(=O)c4ccccc4)c4ccccc4)C(C)=C1C3(C)C)[C@]1(OC(C)=O)CO[C@@H]1C[C@@H]2O |  |  | Activity (A549): inactive; Activity (U-87MG ATCC [3]): inactive
O=C(NO)C(c1cccc(F)c1)c1c(-c2ccc3ccccc3c2)[nH]c2ccccc12 (centres undefined) | 20.4 µM | 32.9 µM | 
O=C(NO)C(c1ccc(Cl)c(Cl)c1)c1c(-c2ccc3ccccc3c2)[nH]c2ccccc12 (centres undefined) | 12.2 µM | 31.7 µM | 
CCCCn1c(-c2ccc3ccccc3c2)c(C(C(=O)NO)c2ccccc2)c2ccccc21 (centres undefined) | 7.8 µM | 5.6 µM | 
COc1ccc(-c2[nH]c3ccccc3c2C(C(=O)NO)c2ccccc2)cc1 (centres undefined) | > 50 µM | > 50 µM | 
Cn1c(-c2ccc3ccccc3c2)c(C(C(=O)NO)c2ccccc2)c2ccccc21 (centres undefined) | 10 µM | 19.7 µM | 
O=C(NO)C(c1ccccc1)c1c(-c2ccc3ccccc3c2)n(Cc2ccccc2)c2ccccc12 (centres undefined) | 5.5 µM | 5.4 µM | 
Cn1c(-c2ccc3ccccc3c2)c(C(C(=O)NO)c2ccccc2Br)c2ccccc21 (centres undefined) | 11.2 µM | 24 µM | 
CCCCn1c(-c2ccc3ccccc3c2)c(C(C(=O)NO)c2ccc(C(C)C)cc2)c2ccccc21 (centres undefined) | 7.7 µM | 6.6 µM | 

SMILES | IC50 (MCF7) | IC50 (HeLa) | also measured
COc1ccc2[nH]c(-c3ccc4ccccc4c3)c(C(C(=O)NO)c3ccccc3)c2c1 (centres undefined) | > 50 µM | > 50 µM | 
Cc1ccc2[nH]c(-c3ccc4ccccc4c3)c(C(C(=O)NO)c3ccccc3)c2c1 (centres undefined) | > 50 µM | > 50 µM | 
Cc1ccc(C(C(=O)NO)c2c(-c3ccc4ccccc4c3)[nH]c3ccccc23)cc1C (centres undefined) | 2.5 µM | 2.7 µM | 
CCOc1ccc(C(C(=O)NO)c2c(-c3ccc4ccccc4c3)[nH]c3ccccc23)cc1 (centres undefined) | 8.5 µM | 17.3 µM | 
O=C(NO)C(c1ccccc1Br)c1c(-c2ccc3ccccc3c2)[nH]c2ccccc12 (centres undefined) | 2.7 µM | 13 µM | 
O=C(NO)C(c1ccccc1Cl)c1c(-c2ccc3ccccc3c2)[nH]c2ccccc12 (centres undefined) | 4.9 µM | 31 µM | 
COc1ccc(C(C(=O)NO)c2c(-c3ccc4ccccc4c3)[nH]c3ccccc23)cc1OC (centres undefined) | 2.4 µM | 26.9 µM | 
COc1cc([C@@H]2c3cc4c(cc3[C@H](O)[C@H]3COC(=O)[C@H]23)OCO4)cc(OC)c1OC |  |  | Activity (A549): inactive; Activity (U-87MG ATCC [3]): inactive
O=C(NO)C(c1ccc(F)cc1)c1c(-c2ccc3ccccc3c2)[nH]c2ccccc12 (centres undefined) | 6.3 µM | 18.2 µM | 
O=C(NO)C(c1ccc(OC(F)(F)F)cc1)c1c(-c2ccc3ccccc3c2)[nH]c2ccccc12 (centres undefined) | 10.2 µM | 27.4 µM | 
NC(=O)C(c1ccccc1)c1c(-c2ccc3ccccc3c2)[nH]c2ccccc12 (centres undefined) | 11.6 µM | 9.3 µM | 
N#CC(c1ccccc1)c1c(-c2ccc3ccccc3c2)[nH]c2ccccc12 (centres undefined) | 20.6 µM | 17.4 µM | 
Cc1ccc(C(C(=O)NO)c2c(-c3ccc4ccccc4c3)[nH]c3ccccc23)cc1 (centres undefined) | 4.9 µM | 6.3 µM | 
O=C(NO)C(c1ccccc1)c1c(-c2cccc3ccccc23)[nH]c2ccccc12 (centres undefined) | 32 µM | 25.7 µM | 
CN(C)c1ccc(C(C(=O)NO)c2c(-c3ccc4ccccc4c3)[nH]c3ccccc23)cc1 (centres undefined) | 1.1 µM | 0.6 µM | Activity (NHDF): Non-toxic; Activity [4]: Non-toxic; GI50 [2]: 5.6 µM
Cc1[nH]c2ccccc2c1C(C(=O)NO)c1ccccc1 (centres undefined) | > 50 µM | > 50 µM | 
O=C(NO)C(c1ccccc1)c1c(-c2ccc3ccccc3c2)[nH]c2ccccc12 (centres undefined) | 3.4 µM | 3.6 µM | Activity (NHDF): Non-toxic; Activity [4]: Non-toxic; GI50 [2]: 0.8 µM; Activity (U-87MG ATCC [5]): Active; Activity [6]: 30%

— ChEMBL document CHEMBL3414478, “Activity of 2-aryl-2-(3-indolyl)acetohydroxamates against drug-resistant cancer cells” (J Med Chem, 2015)
